Reference: publication PMC6886526 (Journal of structural biology, 2016)
Several values for one entry are separate records, joined by “and”; a condition that tells them apart may be missing. Identical values can stand only once.

Key:
[1] = biological target: T1, StAcrR (Salmonella enterica subsp. enterica serovar Typhimurium, UniProt Q7CR15); test: Fluorescence polarization; type: binding
[2] = biological target: human ENO1 (Homo sapiens, UniProt P06733); test: FP binding assay with negative control protein; conditions: ENO1 up to 100 μM
[3] = test system: EcAcrR-Glu67Ala mutant; conditions: ref Li et al., 2007, Su et al.; cited from earlier work
[4] = biological target: T1, StAcrR; test: Fluorescence-based thermal shift; type: binding; conditions: for FTS rank (Table S1): rank among hits of the SPC2-ECH008 library screen; for dose-dependent effect on StAcrR thermal stability: 2.5-100 μM ligand
[5] = biological target: Human enolase 1 (ENO1) (Homo sapiens, UniProt P06733); test: FTS assay with negative control protein; type: binding; conditions: 10, 25, 50 and 100 μM ligand
Outline: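 Human enolase 1 was mixed with SYPRO Orange dye in 100 mM HEPES pH 7.5 with 150 mM NaCl. Ligands were dispensed acoustically from a DMSO stock. Plates were scanned from 10 to 80 °C at 1.5 °C min-1 on a real-time PCR instrument, reading fluorescence every 10 s. Stabilisation was judged from the melting temperature shift (ΔTm), background reduction and melting-curve shape.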

[6] = biological target: T1, StAcrR; test: Competition FP assay in the presence of Pf; type: binding; conditions: for IC50: IC50, competition FP, 10 μM StAcrR and 100 nM Pf

Sequence of human ENO1 (P06733 whole entry): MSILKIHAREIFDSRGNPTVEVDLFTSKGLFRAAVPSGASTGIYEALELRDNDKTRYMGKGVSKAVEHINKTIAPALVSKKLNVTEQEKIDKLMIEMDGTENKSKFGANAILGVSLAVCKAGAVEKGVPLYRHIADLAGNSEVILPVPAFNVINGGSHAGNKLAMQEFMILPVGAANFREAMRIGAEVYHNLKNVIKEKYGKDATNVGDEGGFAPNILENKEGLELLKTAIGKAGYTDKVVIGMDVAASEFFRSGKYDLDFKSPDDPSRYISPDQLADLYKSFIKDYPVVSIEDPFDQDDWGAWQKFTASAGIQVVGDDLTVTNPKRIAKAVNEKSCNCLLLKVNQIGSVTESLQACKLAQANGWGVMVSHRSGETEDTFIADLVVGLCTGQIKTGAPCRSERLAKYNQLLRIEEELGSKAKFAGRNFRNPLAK
Sequence of Human enolase 1 (ENO1) (P06733 whole entry): as above

Structure (SMILES) | FTS rank (Table S1) [4] | IC50 [6] | dose-dependent effect on StAcrR thermal stability [4] | other results
Nc1ccc2cc3ccc(N)cc3nc2c1 [Pf, proflavine] | – | – | – | Kd [1]: 3.9 ± 0.1 µM; affinity to StAcrR relative to Et and R6G ([1]; ratio of FP Kd values): over 10 fold; FP increase with human ENO1 [2]: No FP increase; binding by the Glu67Ala mutant of EcAcrR [3]: abolishment of the binding
Cc1cc(N)c2ccccc2[n+]1CCCCCCCCCC[n+]1c(C)cc(N)c2ccccc21 [Dequalinium chloride, dequalinium] | 14 | 22.5 µM | – | change of Tm of StAcrR ([4]; below 10 μM ligand): did not notably change; effect on thermal stability of human enolase 1 [5]: no effect
COC1=C(OC)C(=O)C(CCCCCCCCCCO)=C(C)C1=O [Idebenone, idebenone] | 2 | 2.8 µM | required higher concentrations | –
CC/N=c1\cc2oc3cc(NCC)c(C)cc3c(-c3ccccc3C(=O)OCC)c-2cc1C [R6G, rhodamine 6G] | – | – | – | Kd [1]: 43.7 ± 1.3 µM; binding by the Glu67Ala mutant of EcAcrR [3]: abolishment of the binding
C[C@]12CC[C@H](O)CC1=CC[C@@H]1[C@@H]2CC[C@]2(C)C(=O)CC[C@@H]12 [Prasterone, prasterone] | 6 | 5.4 µM | required higher concentrations | FTS rank (Table S1) ([4]; listed as prasterone): 9
C[C@]12CC[C@@H]3c4ccc(O)cc4C[C@@H](CCCCCCCCC[S+]([O-])CCCC(F)(F)C(F)(F)F)[C@H]3[C@@H]1CC[C@@H]2O (stereo partly shown) [Fulvestrant, fulvestrant] | 1 | 40.1 µM | Apparent increase in the StAcrR thermal stability at very low concentrations | –
CC(C)c1nc(CN(C)C(=O)N[C@H](C(=O)N[C@@H](Cc2ccccc2)C[C@H](O)[C@H](Cc2ccccc2)NC(=O)OCc2cncs2)C(C)C)cs1 [Ritonavir, ritonavir] | 4 | – | Apparent increase in the StAcrR thermal stability at very low concentrations | –
CSc1nc2cc(Cl)c(Oc3cccc(Cl)c3Cl)cc2[nH]1 [Triclabendazole, triclabendazole] | 3 | 25.7 µM | required higher concentrations | –
C[C@]12CC[C@@H]3c4ccc(OC(=O)N(CCCl)CCCl)cc4CC[C@H]3[C@@H]1CC[C@@H]2O [Estramustine, estramustine] | 5 | ~18 µM and 18 µM | Apparent increase in the StAcrR thermal stability at very low concentrations | –
O=C(NC(=O)c1c(F)cccc1F)Nc1ccc(Cl)cc1 [Diflubenzuron, diflubenzuron] | – | – | – | competition with Pf for binding ([6]; negative control ligand): did not compete
CC[n+]1c(-c2ccccc2)c2cc(N)ccc2c2ccc(N)cc21 [Et, ethidium] | – | – | – | Kd [1]: 67.3 ± 4.6 µM; binding by the Glu67Ala mutant of EcAcrR [3]: abolishment of the binding
